Molecules are shown by their SMILES. Active and inactive are the calls of the source. The rule behind the calls is not given here.

13 compounds from ChEMBL document CHEMBL1629530, “1,5-Benzoxazepines vs 1,5-benzodiazepines. one-pot microwave-assisted synthesis and evaluation for antioxidant activity and lipid peroxidation inhibition” (J Med Chem, 2010) can be followed below.

Series [1] relates to Radical scavenging activity. Description: Antioxidant activity assessed as DPPH radical scavenging activity at 100 uM after 20 mins. The class given is functional. The essentials:
(§1)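 DPPH 0.05 mM in absolute ethanol mixed with an equal volume of compound in DMSO (final 50 and 100 μM). Shaken vigorously, then left to stand 20 or 60 min. At least triplicate; absorbance SD under 10% of mean.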

The test system of series [2] is Radical scavenging activity. Description: Antioxidant activity assessed as DPPH radical scavenging activity at 100 uM after 60 mins. The format is functional. The essentials: as §1
On the technique in general: DPPH is a stable violet radical that fades when it is reduced.

Series [3] can be described thus: Inhibition of AAPH-induced linoleic acid lipid peroxidation. The format is physicochemical. The essentials: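 Linoleic acid sodium salt (10 μL of 16 mM) in 0.05 M phosphate buffer pH 7.4, prethermostated at 37 °C. Oxidation started under air at 37 °C with 50 μL of 40 mM AAPH, compounds in DMSO. Conjugated diene hydroperoxide formation followed as rising absorbance at 234 nm; result given as IC50. At least triplicate.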

Another series deals with Glycine max. Put plainly: Inhibition of soybean lipoxygenase at 100 uM by UV absorbance based assay. Summed up: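 Soybean LOX (1 × 10^-4 w/v in saline, diluted 1:9 with saline) incubated at room temperature with sodium linoleate and compound in DMSO (100 μM). Conversion to 13-hydroperoxylinoleic acid recorded at 234 nm against a standard inhibitor. At least triplicate.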

Series [4] concerns Radical scavenging activity. Put plainly: Antioxidant activity assessed as DPPH radical scavenging activity at 50 uM after 20 mins. The class given is functional. Summed up: as §1
Series [5] relates to Radical scavenging activity. Description: Antioxidant activity assessed as DPPH radical scavenging activity at 50 uM after 60 mins. The class given is functional. The essentials:
as §1

Series [6] deals with Rattus norvegicus. Description: Antiinflammatory activity in Fisher 344 rat assessed as inhibition of carrageenan-induced paw edema at 0.01 mmol/kg, ip administered simultaneously with carrageenan. The format is functional. The settings on record: Fisher 344, ip. The essentials:
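Edema induced by intradermal injection of 0.1 mL 2% carrageenin in water into right hind paw of Fisher 344 rats (150-200 g), both sexes, pregnant females excluded, fasted during experiment; 6-15 animals per group. Compound suspended in water with a few drops of Tween 80, given ip. Rats euthanized 3.5 h later. Injected minus uninjected paw weight compared with water-treated controls as % inhibition; mean of two experiments.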
(In general: Carrageenan injected into the paw causes an acute inflammation.)

Series [7] relates to Rattus norvegicus. Description: Toxicity in Fisher 344 rat carrageenan-induced inflammation model at 0.2 mmol/kg, ip administered simultaneously with carrageenan. The format is organism-based. The following applies: in vivo.

The term IC50 denotes the midpoint of a concentration-inhibition curve. As a reminder, the inhibition is the percentage by which the read-out fell short of the control. On to `Cc1ccc(NC(=O)Oc2cccc3c2N=C(c2ccccc2)CC(C)(c2ccccc2)N3)cc1` (stereo not drawn), for which the Activity worked out at 10% in series [1] and 9% in series [2]. This compound came in with an IC50 in series [3] of 50 µM. Further, the inhibition in the series with Glycine max stood at 3%.

As for `CC(Cc1ccc(O)c(O)c1)C(C)Cc1ccc(O)c(O)c1` (stereo not drawn), the Activity in series [1] came to 93%; in series [2], 96%. For the same compound, in the series with Glycine max, the inhibition was determined as 84%.

In the case of `CC1=Nc2c(O)cccc2NC(C)(C)C1`, the Activity was 66% in series [1], 44% in series [4], 65% in series [2] and 67% in series [5]. Further, in series [3], the IC50 stood at 77 µM. In addition, the inhibition entry in the series with Glycine max was “inactive”.

As to `CC1(c2cccc([N+](=O)[O-])c2)CC(c2cccc([N+](=O)[O-])c2)=Nc2c(O)cccc2N1` (stereo not drawn), the Activity in series [1] and in series [2] was 32% each time. In series [3], this compound had an IC50 of 46 µM. Moreover, in the series on Glycine max, the inhibition entry was “inactive”.

Regarding `COc1cccc(C2=Nc3c(O)cccc3NC(C)(c3cccc(OC)c3)C2)c1` (stereo not drawn), the Activity in series [1] and in series [2] was 27% throughout. This compound also displayed an IC50 in series [3] of 60 µM. The inhibition in the series on Glycine max is 37%.

As usually defined, the inhibition in vivo is the change of the read-out against control, counted positive when it falls. Turning to `COc1ccc2c(c1)c(CC(=O)O)c(C)n2C(=O)c1ccc(Cl)cc1` [INDOMETHACIN], the inhibition in vivo at 10 µmol/kg in the series with Rattus norvegicus [6] turned out to be 47%.

For `CC1(c2ccccc2)CC(c2ccccc2)=Nc2c(O)cccc2N1` (stereo not drawn), the Activity is 30% in series [1] and 29% in series [2]. This compound also gave an IC50 in series [3] of 50 µM. The compound further returned an inhibition in the series on Glycine max of 28%.

For `COc1ccccc1C1=Nc2c(O)cccc2NC(C)(c2ccccc2OC)C1` (stereo not drawn), the Activity in series [1] and in series [2] was 36% each time. Also, the IC50 in series [3] amounted to 46 µM. In addition, the inhibition in the series on Glycine max is 3%.

On to `Cc1c(C)c2c(c(C)c1O)CCC(C)(C(=O)O)O2` (stereo not drawn) [TROLOX], for which the IC50 in series [3] came out at 63 µM.

Consider `CC1(c2ccc(Cl)cc2)CC(c2ccc(Cl)cc2)=Nc2c(N)cccc2O1` (stereo not drawn), for which the Activity in series [1] amounted to 86%; in series [4], 87%; in series [2] it was 86%; in series [5] it was 86%. Moreover, the midpoint of inhibition in series [3], the IC50, lay at 47.5 µM. For the same compound, the inhibition entry with Glycine max was “inactive”.

On to `CC1=Nc2c(N)cccc2OC(C)(C)C1`, for which the Activity in series [1] worked out at 86%; in series [4], 87%; in series [2], 86%; in series [5], 88%. The IC50 in series [3] was found to be 70 µM. In the series with Glycine max, the inhibition was 98%.

Take `CC1(C)CC(c2ccccc2)=Nc2ccccc2N1`: the Activity in series [1] was 15%; in series [2], 14%. The compound further showed an IC50 in series [3] of 45 µM. Besides, the inhibition with Glycine max worked out at 6%.

Consider `CC1(c2ccc(Cl)cc2)CC(c2ccc(Cl)cc2)=Nc2c(O)cccc2N1` (stereo not drawn), for which the Activity in series [1] was 54%; in series [2] it was 53%; in the series on Rattus norvegicus [7] it was “Non-toxic”. The compound further yielded an IC50 in series [3] of 2.5 µM. Further, the inhibition entry with Glycine max is “inactive”. In addition, in the series on Rattus norvegicus [6], the inhibition in vivo at 10 µmol/kg amounted to 35%.
